The target of data set [1] is T1, hERG (Homo sapiens, UniProt Q12809). Put plainly: Inhibition of human ERG-mediated current expressed in CHO cells at 3 uM by patch clamp method. In kind it is cell-based. The note with it: CHO cells expressing human ERG. The procedure, abridged:
(§1)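 hERG-transfected CHO cells on automated whole-cell patch clamp at a holding potential of −80 mV; 1 s depolarizing pulse at 0.1 Hz; tail current measured at −40 mV. Sequence: 0.3% DMSO vehicle, three ascending log-interval concentrations up to 30 μM or the solubility limit, then 1 μM E-4031. At least 3 cells per compound; data normalized to vehicle and fitted with the Hill equation.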

For data set [2], the target named is T2, Diacylglycerol O-acyltransferase 1 (Homo sapiens, UniProt O75907).
T2 sequence (O75907 whole entry): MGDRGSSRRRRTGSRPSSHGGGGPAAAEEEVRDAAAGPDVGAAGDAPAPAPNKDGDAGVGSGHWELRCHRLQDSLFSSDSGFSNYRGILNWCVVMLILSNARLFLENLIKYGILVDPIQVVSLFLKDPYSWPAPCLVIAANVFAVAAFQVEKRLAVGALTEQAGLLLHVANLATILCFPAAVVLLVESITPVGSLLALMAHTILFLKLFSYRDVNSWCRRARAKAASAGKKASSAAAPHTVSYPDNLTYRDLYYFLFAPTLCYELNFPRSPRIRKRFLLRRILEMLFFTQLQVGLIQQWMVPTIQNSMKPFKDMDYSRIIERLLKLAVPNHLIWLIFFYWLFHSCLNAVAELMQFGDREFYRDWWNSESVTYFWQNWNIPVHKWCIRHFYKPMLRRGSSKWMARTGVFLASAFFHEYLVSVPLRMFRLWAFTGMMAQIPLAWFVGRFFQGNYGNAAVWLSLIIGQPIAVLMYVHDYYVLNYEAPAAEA
Briefly: Inhibition of human DGAT1 expressed in CHO-K1 cells after 1 hr using 14C palmitic acid.

Data set [3] addresses T2, Diacylglycerol O-acyltransferase 1. Put plainly: Inhibition of human DGAT1 expressed in baculovirus infected insect cells after 1 hr using palmitoyl-1-14C-coenzyme A by phospholipid flashplate assay.
Data set [4] is described as follows: Cmax in diet-induced obese mouse plasma at 25 mg/kg administered as suspension. The format is ADME, organism-based. Set-up: dose 25 mg/kg.
The nature of data set [5]: Tmax in diet-induced obese mouse at 25 mg/kg administered as suspension. The format is ADME, organism-based. Set-up: dose 25 mg/kg. To be noted: in vivo.
In data set [6] the target is T1, hERG. Put plainly: Inhibition of human ERG-mediated current expressed in CHO cells by patch clamp method. To be noted: CHO cells expressing human ERG. In kind it is cell-based. The procedure, abridged: as §1
(In general: The patch-clamp technique gives a direct electrical read-out from membranes.)

For data set [7], the target named is T1, hERG. Briefly: Inhibition of human ERG-mediated current expressed in CHO cells at 30 uM by patch clamp method. The format is cell-based. The note with it: CHO cells expressing human ERG. The essentials:
as §1

In data set [8] the target is T1, hERG. Briefly: Inhibition of human ERG-mediated current expressed in CHO cells at 1 uM by patch clamp method. To be noted: CHO cells expressing human ERG. The format is cell-based. The essentials:
as §1

Data set [9] can be described thus: Solubility of the compound at mp 217 degC. The format is physicochemical.
Data set [10] has as its target T1, hERG. Put plainly: Inhibition of human ERG.
The nature of data set [11]: Oral bioavailability in rat at 5 mg/kg. The note with it: in vivo. In kind it is ADME, organism-based.
In a further data set the test system is Rattus norvegicus. Briefly: Antiobesity activity in diet-induced obese rat assessed as reduction in body weight gain at 25 mg/kg, po qd. In kind it is functional. Set-up: scale not given: the % may be the effect or the level left.
Another data set is filed under the species Cavia porcellus. Briefly: Cardiotoxicity in guinea pig Langendorff heart model assessed as QT QT prolongation. In kind it is toxicity.
The nature of data set [12]: Clearance in rat at 5 mg/kg, iv. The format is ADME, organism-based. Set-up: dose 5 mg/kg, route intravenous. The note with it: in vivo.

The structures appear in SMILES notation.

T1 sequence (Q12809 whole entry): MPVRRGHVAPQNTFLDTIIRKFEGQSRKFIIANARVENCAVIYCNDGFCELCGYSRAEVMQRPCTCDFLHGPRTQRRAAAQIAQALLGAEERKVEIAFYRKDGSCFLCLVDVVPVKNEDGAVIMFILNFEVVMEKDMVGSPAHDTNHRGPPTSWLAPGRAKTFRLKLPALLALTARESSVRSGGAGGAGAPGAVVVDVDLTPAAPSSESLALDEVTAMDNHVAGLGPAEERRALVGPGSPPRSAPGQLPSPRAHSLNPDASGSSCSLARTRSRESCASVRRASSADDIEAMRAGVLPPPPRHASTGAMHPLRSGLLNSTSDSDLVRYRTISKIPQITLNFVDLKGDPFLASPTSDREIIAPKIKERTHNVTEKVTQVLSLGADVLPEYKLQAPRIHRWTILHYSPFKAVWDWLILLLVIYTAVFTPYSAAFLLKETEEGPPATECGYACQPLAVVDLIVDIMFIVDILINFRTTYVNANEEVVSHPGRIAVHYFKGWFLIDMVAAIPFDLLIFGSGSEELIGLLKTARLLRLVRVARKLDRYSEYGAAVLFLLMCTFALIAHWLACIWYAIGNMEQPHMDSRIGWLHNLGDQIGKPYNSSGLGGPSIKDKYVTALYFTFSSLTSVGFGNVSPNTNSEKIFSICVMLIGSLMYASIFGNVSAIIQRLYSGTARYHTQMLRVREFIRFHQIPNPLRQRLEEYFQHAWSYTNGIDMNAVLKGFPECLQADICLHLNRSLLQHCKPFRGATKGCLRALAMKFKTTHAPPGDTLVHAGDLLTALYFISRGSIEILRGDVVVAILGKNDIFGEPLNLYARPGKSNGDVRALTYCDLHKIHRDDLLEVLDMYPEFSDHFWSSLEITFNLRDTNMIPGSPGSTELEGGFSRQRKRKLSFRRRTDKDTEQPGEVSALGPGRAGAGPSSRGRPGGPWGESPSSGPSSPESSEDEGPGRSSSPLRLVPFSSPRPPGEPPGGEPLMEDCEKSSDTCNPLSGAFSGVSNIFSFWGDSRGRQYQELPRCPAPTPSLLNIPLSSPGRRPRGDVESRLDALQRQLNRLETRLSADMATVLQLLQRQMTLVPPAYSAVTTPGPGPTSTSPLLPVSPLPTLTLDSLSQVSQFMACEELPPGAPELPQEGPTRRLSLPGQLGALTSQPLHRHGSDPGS

By inhibition is commonly meant the share of the control response that was lost under treatment. The term EC50 denotes the concentration giving half of the maximal effect. As usually defined, the IC50 is the concentration needed to halve the response being measured. Turning to `O=C(Nc1ccc(C2CCN(C(=O)[C@H]3CC[C@@H](C(=O)O)CC3)CC2)cc1)c1nc(-c2ccccc2)oc1C(F)(F)F`, the inhibition at 3 µM against hERG [1] came out at 21%. The same compound yielded an EC50 in [2] of 0.22 µM. In data set [3], this compound showed an IC50 of 82 nM. For orientation: Cmax means the maximum level reached in the sampled fluid or tissue. Usually Tmax stands for the time from dosing to the highest level. On to `O=C(Nc1ccc(C2CCN(C(=O)C3CC3)CC2)cc1)c1nc(-c2ccccc2)oc1C(F)(F)F`, for which the Cmax in [4] was 76 ng/mL. Besides, at 3 µM the inhibition against hERG [1] was 13%. Besides, in data set [5], the Tmax stood at 1 h. What is called IC20 is the concentration at which the effect reaches the 20% level. At hERG [6], `O=C(Nc1ccc(N2CCN(C(=O)C3CC3)CC2)nc1)c1nc(-c2ccccc2)oc1C(F)(F)F` yielded an IC20 of 180 nM. For `O=C(O)COC1CN(c2ccc(NC(=O)c3nc(-c4ccccc4)oc3C(F)(F)F)cn2)C1`, on hERG [7], the inhibition at 30 µM was 12%. Take `COCCN(C)c1ncc(NC(=O)c2nc(-c3ccccc3)oc2C(F)(F)F)cn1`: the IC20 at hERG [6] was 1500 nM.

For the compound `COCCN(C)c1ccc(NC(=O)c2nc(-c3ccccc3)oc2C(F)(F)F)cc1`, 1 µM produced 18% inhibition against hERG [8]. In the case of `COC(=O)N1CCN(c2ccc(NC(=O)c3nc(-c4ccccc4)oc3C(F)(F)F)cn2)CC1`, on hERG [6], the IC20 stood at 1940 nM. On hERG [8], `COC(=O)N1CCN(c2ncc(NC(=O)c3nc(-c4ccccc4)oc3C(F)(F)F)cn2)CC1` returned an inhibition at 1 µM of 28%.

With `O=C(Nc1ccc(N2CCN(C(=O)[C@H]3CC[C@@H](C(=O)O)CC3)CC2)cc1)c1nc(-c2ccccc2)oc1C(F)(F)F`, on hERG [6], the IC20 is greater than 10000 nM. In turn, `COC(=O)N1CCC(c2ccc(NC(=O)c3nc(-c4ccccc4)oc3C(F)(F)F)cc2)CC1` yielded a Cmax in [4] of less than 10 ng/mL. `COC(=O)N1CCN(c2ccc(NC(=O)c3nc(-c4ccccc4)oc3C(F)(F)F)cc2)CC1` yielded an inhibition at 3 µM on hERG [1] of 16%. Consider `O=C(Nc1ccc(N2CCN(C(=O)[C@H]3CC[C@H](C(=O)O)CC3)CC2)cc1)c1nc(-c2ccccc2)oc1C(F)(F)F`, for which at 1 µM the inhibition on hERG [8] was 5%. `O=C(Nc1cnc(N2CC[C@H](O)C2)nc1)c1nc(-c2ccccc2)oc1C(F)(F)F`: the IC20 against hERG [6] amounted to 10000 nM. As to `O=C(Nc1ccc(N2CCN(C(=O)C3CC3)CC2)cc1)c1nc(-c2ccccc2)oc1C(F)(F)F`, on hERG [1], 3 µM produced 35% inhibition. For the compound `O=C(Nc1ccc(C2CCN(C(=O)C3CC3)CC2)nc1)c1nc(-c2ccccc2)oc1C(F)(F)F`, on hERG [6], the 20% effect level (IC20) was put at 1730 nM. `CCOC1CN(c2ccc(NC(=O)c3nc(-c4ccccc4)oc3C(F)(F)F)cn2)C1` had an IC20 on hERG [6] of 370 nM. Take `COC(=O)N1CCC(c2ccc(NC(=O)c3nc(-c4ccccc4)oc3C(F)(F)F)cn2)CC1`: the inhibition at 1 µM against hERG [8] came out at 16%. In general, solubility refers to the concentration that dissolves in the medium under given conditions. In data set [2], `O=C(Nc1ccc(N2CC(F)(F)C2)nc1)c1nc(-c2ccccc2)oc1C(F)(F)F` gave an EC50 of 25 µM. The solubility in data set [9] is less than 1 µg/mL. For the same compound, the midpoint of inhibition in [3], the IC50, lay at 16 nM. The inhibition at 1 µM at hERG [8] amounted to 17%. The bioavailability is dose-corrected exposure relative to a reference, in per cent. Broadly, the clearance is the rate of elimination divided by the concentration. Regarding `COCCN(C)c1ccc(NC(=O)c2nc(-c3ccccc3)oc2C(F)(F)F)cn1`, the IC20 against hERG [10] and against hERG [6] was 200 nM each time. The bioavailability in [11] is 77%. The Activity in the data set on Rattus norvegicus is 4.3%; in the data set listed under Cavia porcellus it was “Toxic”. The compound further had a clearance in [12] of 13.5 mL/min/kg. Consider `CCOC(=O)N1CCN(c2ccc(NC(=O)c3nc(-c4ccccc4)oc3C(F)(F)F)cn2)CC1`, for which the IC20 at hERG [6] came out at 800 nM. At hERG [7], `COCCN(C)c1ccc(NC(=O)c2nc(C)oc2C(F)(F)F)cn1` registered an inhibition at 30 µM of 37%. For the compound `COCCN(C)c1ccc(N(C)C(=O)c2nc(-c3ccccc3)oc2C(F)(F)F)cn1`, at hERG [7], at 30 µM the inhibition was 34%.

For the origin of these results see ChEMBL document CHEMBL1764953, “Discovery of orally active carboxylic acid derivatives of 2-phenyl-5-trifluoromethyloxazole-4-carboxamide as potent diacylglycerol acyltransferase-1 inhibitors for the potential treatment of obesity and diabetes” (J Med Chem, 2011).
